Laboratory results taken from ChEMBL document CHEMBL1926569, “Novel (E)-1-(4-methyl-2-(alkylamino)thiazol-5-yl)-3-arylprop-2-en-1-ones as potent antimicrobial agents” (2011).
Values after ≈ are worked out from the molar mass of the structure shown.

What was measured:
[1] = test system: Staphylococcus aureus; test: Antibacterial activity against Staphylococcus aureus ATCC 6538 after 24 hrs by microdilution method; type: functional; settings: ATCC 6538, 24 h
Procedure, shortened: (§1)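 Broth microdilution in 96-well plates. Bacterial suspensions were adjusted in sterile saline to 1.0 × 10⁵ CFU/ml, prepared daily and kept at 4 °C. Compound was added to LB broth with 1.0 × 10⁴ CFU per well and shaken at 160 rpm for 24 h at […] (so in the source). MIC is the lowest concentration with no visible growth under a binocular microscope. OD655 was also read. Duplicate, repeated three times.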

[2] = test system: Bacillus cereus; test: Antibacterial activity against clinical isolate of Bacillus cereus after 24 hrs by microdilution method; type: functional; procedure, shortened: as §1
[3] = test system: Micrococcus flavus; test: Antibacterial activity against Micrococcus flavus ATCC 10240 after 24 hrs by microdilution method; type: functional; settings: ATCC 10240, 24 h; procedure, shortened: as §1
[4] = test system: Listeria monocytogenes; test: Antibacterial activity against Listeria monocytogenes NCTC 7973 after 24 hrs by microdilution method; type: functional; settings: NCTC 7973, 24 h; procedure, shortened: as §1
[5] = test system: Pseudomonas aeruginosa; test: Antibacterial activity against Pseudomonas aeruginosa ATCC 27853 after 24 hrs by microdilution method; type: functional; settings: ATCC 27853, 24 h; procedure, shortened: as §1
[6] = test system: Salmonella typhimurium; test: Antibacterial activity against Salmonella Typhimurium ATCC 13311 after 24 hrs by microdilution method; type: functional, Salmonella enterica subsp. enterica serovar Typhimurium; settings: Salmonella enterica, ATCC 13311, 24 h; procedure, shortened: as §1
[7] = test system: Escherichia coli; test: Antibacterial activity against Escherichia coli ATCC 35210 after 24 hrs by microdilution method; type: functional; settings: ATCC 35210, 24 h; procedure, shortened: as §1
[8] = test system: Enterococcus faecalis; test: Antibacterial activity against Enterococcus faecalis isolated from human after 24 hrs by microdilution method; type: functional; procedure, shortened: as §1
[9] = test system: Staphylococcus aureus; test: Antibacterial activity against Staphylococcus aureus ATCC 6538 incubated for 24 hrs followed by serial sub-cultivation for 24 hrs by microdilution method; type: functional; settings: ATCC 6538, 24 h
Procedure, shortened: (§2)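 MBC: after the 24 h LB broth microdilution (1.0 × 10⁴ CFU per well, 160 rpm), wells were serially sub-cultured into fresh broth plates and incubated a further 24 h. MBC is the lowest concentration with no visible growth, taken as 99.5% killing of the original inoculum. Duplicate, repeated three times.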

[10] = test system: Bacillus cereus; test: Antibacterial activity against clinical isolate of Bacillus cereus incubated for 24 hrs followed by serial sub-cultivation for 24 hrs by microdilution; type: functional; procedure, shortened: as §2
[11] = test system: Micrococcus flavus; test: Antibacterial activity against Micrococcus flavus ATCC 10240 incubated for 24 hrs followed by serial sub-cultivation for 24 hrs by microdilution; type: functional; settings: ATCC 10240, 24 h; procedure, shortened: as §2
[12] = test system: Listeria monocytogenes; test: Antibacterial activity against Listeria monocytogenes NCTC 7973 incubated for 24 hrs followed by serial sub-cultivation for 24 hrs by microdilution; type: functional; settings: NCTC 7973, 24 h; procedure, shortened: as §2
[13] = test system: Pseudomonas aeruginosa; test: Antibacterial activity against Pseudomonas aeruginosa ATCC 27853 incubated for 24 hrs followed by serial sub-cultivation for 24 hrs by microdilution; type: functional; settings: ATCC 27853, 24 h; procedure, shortened: as §2
[14] = test system: Salmonella typhimurium; test: Antibacterial activity against Salmonella Typhimurium ATCC 13311 incubated for 24 hrs followed by serial sub-cultivation for 24 hrs by microdilution; type: functional, Salmonella enterica subsp. enterica serovar Typhimurium; settings: Salmonella enterica, ATCC 13311, 24 h; procedure, shortened: as §2
[15] = test system: Escherichia coli; test: Antibacterial activity against Escherichia coli ATCC 35210 incubated for 24 hrs followed by serial sub-cultivation for 24 hrs by microdilution; type: functional; settings: ATCC 35210, 24 h; procedure, shortened: as §2
[16] = test system: Enterococcus faecalis; test: Antibacterial activity against Enterococcus faecalis isolated from human incubated for 24 hrs followed by serial sub-cultivation for 24 hrs by microdilution; type: functional; procedure, shortened: as §2
[17] = test system: Aspergillus ochraceus; test: Antifungal activity against Aspergillus ochraceus ATCC 12066 after 72 hrs by serial dilution technique; type: functional; settings: ATCC 12066, 72 h
Procedure, shortened: (§3)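 Modified microdilution in 96-well plates. Fungi were kept on malt agar at 4 °C. Spores were washed off in sterile 0.85% saline with 0.1% Tween 80. Compounds were dissolved at 1 mg/ml in 5% DMSO with 0.1% Tween 80 and added to malt broth with inoculum. Plates were shaken at 160 rpm for 72 h at 28 °C. Duplicate, repeated three times.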

[18] = test system: Aspergillus niger; test: Antifungal activity against Aspergillus niger ATCC 6275 after 72 hrs by serial dilution technique; type: functional; settings: ATCC 6275, 72 h; procedure, shortened: as §3
[19] = test system: Aspergillus flavus; test: Antifungal activity against Aspergillus flavus ATCC 9643 after 72 hrs by serial dilution technique; type: functional; settings: ATCC 9643, 72 h; procedure, shortened: as §3
[20] = test system: Talaromyces funiculosus; test: Antifungal activity against Penicillium funiculosum ATCC 36839 after 72 hrs by serial dilution technique; type: functional; settings: ATCC 36839, 72 h; procedure, shortened: as §3
[21] = test system: Penicillium ochrochloron; test: Antifungal activity against Penicillium ochrochloron ATCC 9112 after 72 hrs by serial dilution technique; type: functional; settings: ATCC 9112, 72 h; procedure, shortened: as §3
[22] = test system: Trichoderma viride; test: Antifungal activity against Trichoderma viride IAM 5061 after 72 hrs by serial dilution technique; type: functional; settings: IAM 5061, 72 h; procedure, shortened: as §3
[23] = test system: Candida albicans; test: Antifungal activity against Candida albicans isolated from human after 72 hrs by serial dilution technique; type: functional; procedure, shortened: as §3
[24] = test system: Aspergillus ochraceus; test: Antifungal activity against Aspergillus ochraceus ATCC 12066 incubated for 72 hrs followed by serial sub-cultivation for 72 hrs by serial dilution technique; type: functional; settings: ATCC 12066, 72 h
Procedure, shortened: (§4)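 MFC: material from 72 h malt broth microdilution wells was serially sub-cultured into fresh broth plates and incubated a further 72 h at 28 °C. Fungicidal concentration is taken from growth after sub-culture. Duplicate, repeated three times.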

[25] = test system: Aspergillus fumigatus; test: Antifungal activity against Aspergillus fumigatus isolated from human incubated for 72 hrs followed by serial sub-cultivation for 72 hrs by serial dilution technique; type: functional; procedure, shortened: as §4
[26] = test system: Aspergillus niger; test: Antifungal activity against Aspergillus niger ATCC 6275 incubated for 72 hrs followed by serial sub-cultivation for 72 hrs by serial dilution technique; type: functional; settings: ATCC 6275, 72 h; procedure, shortened: as §4
[27] = test system: Aspergillus flavus; test: Antifungal activity against Aspergillus flavus ATCC 9643 incubated for 72 hrs followed by serial sub-cultivation for 72 hrs by serial dilution technique; type: functional; settings: ATCC 9643, 72 h; procedure, shortened: as §4
[28] = test system: Talaromyces funiculosus; test: Antifungal activity against Penicillium funiculosum ATCC 36839 incubated for 72 hrs followed by serial sub-cultivation for 72 hrs by serial dilution technique; type: functional; settings: ATCC 36839, 72 h; procedure, shortened: as §4
[29] = test system: Penicillium ochrochloron; test: Antifungal activity against Penicillium ochrochloron ATCC 9112 incubated for 72 hrs followed by serial sub-cultivation for 72 hrs by serial dilution technique; type: functional; settings: ATCC 9112, 72 h; procedure, shortened: as §4
[30] = test system: Trichoderma viride; test: Antifungal activity against Trichoderma viride IAM 5061 incubated for 72 hrs followed by serial sub-cultivation for 72 hrs by serial dilution technique; type: functional; settings: IAM 5061, 72 h; procedure, shortened: as §4
[31] = test system: Candida albicans; test: Antifungal activity against Candida albicans isolated from human incubated for 72 hrs followed by serial sub-cultivation for 72 hrs by serial dilution technique; type: functional; procedure, shortened: as §4
[32] = test system: Aspergillus ochraceus; test: Antifungal activity against Aspergillus ochraceus after 72 hrs by serial dilution technique
[33] = test system: Pseudomonas aeruginosa; test: Ratio of ampicillin MIC to compound MIC for Pseudomonas aeruginosa ATCC 27853; type: functional
[34] = test system: Aspergillus ochraceus; test: Ratio of bifonazole to compound for Aspergillus ochraceus ATCC 12066; type: functional
[35] = test system: Aspergillus niger; test: Ratio of bifonazole to compound for Aspergillus niger ATCC 6275; type: functional
[36] = test system: Talaromyces funiculosus; test: Ratio of bifonazole to compound for Penicillium funiculosum ATCC 36839; type: functional
[37] = test system: Penicillium ochrochloron; test: Ratio of bifonazole to compound for Penicillium ochrochloron ATCC 9112; type: functional
[38] = test system: Trichoderma viride; test: Ratio of bifonazole to compound for Trichoderma viride IAM 5061; type: functional
[39] = test system: Candida albicans; test: Ratio of bifonazole to compound for Candida albicans isolated from human; type: functional
[40] = test system: Aspergillus ochraceus; test: Ratio of ketoconazole to compound for Aspergillus ochraceus ATCC 12066; type: functional
[41] = test system: Aspergillus fumigatus; test: Ratio of ketoconazole to compound for Aspergillus fumigatus isolated from human; type: functional
[42] = test system: Penicillium ochrochloron; test: Ratio of ketoconazole to compound for Penicillium ochrochloron ATCC 9112; type: functional
[43] = test system: Candida albicans; test: Ratio of ketoconazole to compound for Candida albicans isolated from human; type: functional

CC1(C)S[C@@H]2[C@H](NC(=O)[C@H](N)c3ccccc3)C(=O)N2[C@H]1C(=O)O [AMPICILLIN]
MIC [1]: 248 µM (≈ 86.7 µg/mL)
MIC [2]: 248 µM (≈ 86.7 µg/mL)
MIC [3]: 248 µM (≈ 86.7 µg/mL)
MIC [4]: 372 µM (≈ 130 µg/mL)
MIC [5]: 744 µM (≈ 260 µg/mL)
MIC [6]: 248 µM (≈ 86.7 µg/mL)
MIC [7]: 372 µM (≈ 130 µg/mL)
MIC [8]: 248 µM (≈ 86.7 µg/mL)
MBC [9]: 372 µM (≈ 130 µg/mL)
MBC [10]: 372 µM (≈ 130 µg/mL)
MBC [11]: 372 µM (≈ 130 µg/mL)
MBC [12]: 744 µM (≈ 260 µg/mL)
MBC [13]: 1240 µM (≈ 433 µg/mL)
MBC [14]: 492 µM (≈ 172 µg/mL)
MBC [15]: 492 µM (≈ 172 µg/mL)
MBC [16]: 372 µM (≈ 130 µg/mL)

c1ccc(-c2ccc(C(c3ccccc3)n3ccnc3)cc2)cc1 (stereo not given) [BIFONAZOLE]
MIC [17]: 480 µM (≈ 149 µg/mL)
MIC [18]: 480 µM (≈ 149 µg/mL)
MIC [19]: 480 µM (≈ 149 µg/mL)
MIC [20]: 640 µM (≈ 199 µg/mL)
MIC [21]: 480 µM (≈ 149 µg/mL)
MIC [22]: 640 µM (≈ 199 µg/mL)
MIC [23]: 320 µM (≈ 99.3 µg/mL)
MFC [24]: 800 µM (≈ 248 µg/mL)
MFC [25]: 640 µM (≈ 199 µg/mL)
MFC [26]: 640 µM (≈ 199 µg/mL)
MFC [27]: 640 µM (≈ 199 µg/mL)
MFC [28]: 800 µM (≈ 248 µg/mL)
MFC [29]: 640 µM (≈ 199 µg/mL)
MFC [30]: 800 µM (≈ 248 µg/mL)
MFC [31]: 480 µM (≈ 149 µg/mL)
MIC [32]: 480 µM (≈ 149 µg/mL)

CCNc1nc(C)c(C(=O)/C=C/c2cccc(Cl)c2)s1
MIC [1]: 98 µM (≈ 30.1 µg/mL)
MIC [2]: 49.1 µM (≈ 15.1 µg/mL)
MIC [3]: 32.7 µM (≈ 10 µg/mL)
MIC [4]: 98 µM (≈ 30.1 µg/mL)
MIC [5]: 65.3 µM (≈ 20 µg/mL)
MIC [6]: 49.1 µM (≈ 15.1 µg/mL)
MIC [7]: 49.1 µM (≈ 15.1 µg/mL)
MIC [8]: 49.1 µM (≈ 15.1 µg/mL)
MBC [9]: 98 µM (≈ 30.1 µg/mL)
MBC [10]: 65.3 µM (≈ 20 µg/mL)
MBC [11]: 81.7 µM (≈ 25.1 µg/mL)
MBC [12]: 114 µM (≈ 35.1 µg/mL)
MBC [13]: 81.7 µM (≈ 25.1 µg/mL)
MBC [14]: 65.3 µM (≈ 20 µg/mL)
MBC [15]: 65.3 µM (≈ 20 µg/mL)
MBC [16]: 65.3 µM (≈ 20 µg/mL)
MIC [17]: 65.3 µM (≈ 20 µg/mL)
MIC [18]: 65.3 µM (≈ 20 µg/mL)
MIC [19]: 65.3 µM (≈ 20 µg/mL)
MIC [20]: 32.7 µM (≈ 10 µg/mL)
MIC [21]: 65.3 µM (≈ 20 µg/mL)
MIC [22]: 32.7 µM (≈ 10 µg/mL)
MIC [23]: 32.7 µM (≈ 10 µg/mL)
MFC [24]: 81.7 µM (≈ 25.1 µg/mL)
MFC [25]: 65.3 µM (≈ 20 µg/mL)
MFC [26]: 81.7 µM (≈ 25.1 µg/mL)
MFC [27]: 81.7 µM (≈ 25.1 µg/mL)
MFC [28]: 65.3 µM (≈ 20 µg/mL)
MFC [29]: 81.7 µM (≈ 25.1 µg/mL)
MFC [30]: 65.3 µM (≈ 20 µg/mL)
MFC [31]: 65.3 µM (≈ 20 µg/mL)
Ratio [33]: 10
Ratio [34]: 10
Ratio [35]: 10
Ratio [36]: 10
Ratio [37]: 10
Ratio [38]: 10
Ratio [39]: 10
Ratio [40]: 10
Ratio [41]: 10
Ratio [42]: 10
Ratio [43]: 10
MIC [32]: 32.7 µM (≈ 10 µg/mL)
